Here are results for 16 compounds from ChEMBL document CHEMBL1150387, “Development and experimental validation of a docking strategy for the generation of kinase-targeted libraries” (J Med Chem, 2008).

In experiment [1] the target is RAC-alpha serine/threonine-protein kinase (Homo sapiens) (UniProt P31749). Put plainly: Inhibition of AKT1/PKBalpha at 10 uM by HTRF assay relative to control. Put shortly:
(§1)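 HTRF kinase assay, one panel of kinases. Inhibitor stock 50 µM in 100% DMSO; tested at 10 µM. ATP and substrate at final levels near Km. Final buffer: 50 mM Hepes/NaOH pH 7.4, 40 µM Na3VO4, 0.005% Tween-20, 1 mM DTT, MnCl2 or MgCl2 at kinase-dependent levels. Started by adding ATP/substrate. Reaction run at room temperature, time varied by kinase. Detection mix in 50 mM Hepes pH 7.4, 0.1% BSA, 150 mM KF, incubated ≥1 h at room temperature. Activity expressed as % of uninhibited control; n=2.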
In general terms: Time-resolved FRET reads energy transfer from a long-lived donor to a nearby acceptor.

For experiment [2], the target named is T1, Tyrosine-protein kinase ZAP-70 (Homo sapiens) (UniProt P43403).
T1 sequence (whole entry): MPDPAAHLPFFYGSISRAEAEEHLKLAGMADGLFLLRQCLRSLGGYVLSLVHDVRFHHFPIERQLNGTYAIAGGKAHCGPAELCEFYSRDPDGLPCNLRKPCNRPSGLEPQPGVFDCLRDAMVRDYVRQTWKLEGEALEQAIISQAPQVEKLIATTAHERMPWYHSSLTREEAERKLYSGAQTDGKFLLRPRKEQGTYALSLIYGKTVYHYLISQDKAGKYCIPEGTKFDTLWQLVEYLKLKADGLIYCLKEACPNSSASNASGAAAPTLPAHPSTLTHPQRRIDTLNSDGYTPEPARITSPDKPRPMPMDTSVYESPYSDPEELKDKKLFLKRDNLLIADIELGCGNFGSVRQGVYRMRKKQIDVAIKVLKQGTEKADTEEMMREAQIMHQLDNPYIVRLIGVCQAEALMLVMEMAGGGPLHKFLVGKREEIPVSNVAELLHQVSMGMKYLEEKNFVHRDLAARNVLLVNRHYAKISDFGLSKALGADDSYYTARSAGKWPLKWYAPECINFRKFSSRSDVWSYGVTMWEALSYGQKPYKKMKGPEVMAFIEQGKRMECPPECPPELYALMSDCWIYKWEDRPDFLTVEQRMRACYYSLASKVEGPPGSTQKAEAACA
Kind of experiment: Inhibition of ZAP70 at 10 uM by HTRF assay relative to control. In short, it runs like this: as §1

The target of experiment [3] is Receptor-type tyrosine-protein kinase FLT3 (Homo sapiens) (UniProt P36888). Kind of experiment: Inhibition of FLT3 at 10 uM by HTRF assay relative to control. In short, it runs like this:
as §1

In experiment [4] the target is Focal adhesion kinase 1 (Homo sapiens) (UniProt Q05397). Kind of experiment: Inhibition of FAK at 10 uM by HTRF assay relative to control. In short, it runs like this:
as §1

The target of experiment [5] is Vascular endothelial growth factor receptor 2 (Homo sapiens) (UniProt P35968). Kind of experiment: Inhibition of KDR at 10 uM by HTRF assay relative to control. Put shortly: as §1
Chain of Vascular endothelial growth factor receptor 2 (Homo sapiens) (P35968 whole entry): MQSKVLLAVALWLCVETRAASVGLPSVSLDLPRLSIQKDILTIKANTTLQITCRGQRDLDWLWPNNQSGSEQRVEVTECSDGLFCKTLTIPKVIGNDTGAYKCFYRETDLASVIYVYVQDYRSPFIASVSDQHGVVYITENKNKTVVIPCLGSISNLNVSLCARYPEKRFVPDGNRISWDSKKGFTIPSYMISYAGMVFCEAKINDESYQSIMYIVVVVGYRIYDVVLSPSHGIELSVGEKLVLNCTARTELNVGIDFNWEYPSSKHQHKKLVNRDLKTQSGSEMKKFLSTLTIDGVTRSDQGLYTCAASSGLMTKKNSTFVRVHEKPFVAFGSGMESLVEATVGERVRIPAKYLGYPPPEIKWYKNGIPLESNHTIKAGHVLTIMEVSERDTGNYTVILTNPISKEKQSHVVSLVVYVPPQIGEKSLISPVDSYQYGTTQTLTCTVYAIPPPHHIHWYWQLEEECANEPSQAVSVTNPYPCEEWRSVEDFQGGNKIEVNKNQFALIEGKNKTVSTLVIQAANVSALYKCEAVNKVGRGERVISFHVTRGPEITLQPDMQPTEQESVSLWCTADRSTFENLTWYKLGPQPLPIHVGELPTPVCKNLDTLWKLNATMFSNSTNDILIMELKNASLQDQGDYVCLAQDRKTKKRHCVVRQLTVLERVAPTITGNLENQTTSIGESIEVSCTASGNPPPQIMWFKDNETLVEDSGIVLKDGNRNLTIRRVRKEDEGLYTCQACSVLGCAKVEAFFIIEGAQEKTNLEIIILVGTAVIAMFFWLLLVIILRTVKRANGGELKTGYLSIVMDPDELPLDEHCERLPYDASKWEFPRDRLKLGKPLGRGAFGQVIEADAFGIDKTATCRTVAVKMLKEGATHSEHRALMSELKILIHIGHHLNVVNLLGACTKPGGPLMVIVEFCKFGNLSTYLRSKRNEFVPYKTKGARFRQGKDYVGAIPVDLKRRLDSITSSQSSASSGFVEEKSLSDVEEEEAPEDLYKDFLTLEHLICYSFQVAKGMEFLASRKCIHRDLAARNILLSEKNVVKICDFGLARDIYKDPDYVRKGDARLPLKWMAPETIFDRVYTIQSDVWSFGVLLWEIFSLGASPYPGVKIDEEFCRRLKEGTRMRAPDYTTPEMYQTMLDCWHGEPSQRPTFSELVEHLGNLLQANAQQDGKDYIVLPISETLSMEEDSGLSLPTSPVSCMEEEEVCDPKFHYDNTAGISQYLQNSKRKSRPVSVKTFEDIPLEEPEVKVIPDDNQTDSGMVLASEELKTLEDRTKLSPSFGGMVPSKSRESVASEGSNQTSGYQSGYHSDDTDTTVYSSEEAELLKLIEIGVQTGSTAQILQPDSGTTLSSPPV
The target of experiment [6] is Tyrosine-protein kinase ABL1 (Homo sapiens) (UniProt P00519). Kind of experiment: Inhibition of Abl at 10 uM by HTRF assay relative to control. In short, it runs like this: as §1
Chain of Tyrosine-protein kinase ABL1 (Homo sapiens) (P00519 whole entry): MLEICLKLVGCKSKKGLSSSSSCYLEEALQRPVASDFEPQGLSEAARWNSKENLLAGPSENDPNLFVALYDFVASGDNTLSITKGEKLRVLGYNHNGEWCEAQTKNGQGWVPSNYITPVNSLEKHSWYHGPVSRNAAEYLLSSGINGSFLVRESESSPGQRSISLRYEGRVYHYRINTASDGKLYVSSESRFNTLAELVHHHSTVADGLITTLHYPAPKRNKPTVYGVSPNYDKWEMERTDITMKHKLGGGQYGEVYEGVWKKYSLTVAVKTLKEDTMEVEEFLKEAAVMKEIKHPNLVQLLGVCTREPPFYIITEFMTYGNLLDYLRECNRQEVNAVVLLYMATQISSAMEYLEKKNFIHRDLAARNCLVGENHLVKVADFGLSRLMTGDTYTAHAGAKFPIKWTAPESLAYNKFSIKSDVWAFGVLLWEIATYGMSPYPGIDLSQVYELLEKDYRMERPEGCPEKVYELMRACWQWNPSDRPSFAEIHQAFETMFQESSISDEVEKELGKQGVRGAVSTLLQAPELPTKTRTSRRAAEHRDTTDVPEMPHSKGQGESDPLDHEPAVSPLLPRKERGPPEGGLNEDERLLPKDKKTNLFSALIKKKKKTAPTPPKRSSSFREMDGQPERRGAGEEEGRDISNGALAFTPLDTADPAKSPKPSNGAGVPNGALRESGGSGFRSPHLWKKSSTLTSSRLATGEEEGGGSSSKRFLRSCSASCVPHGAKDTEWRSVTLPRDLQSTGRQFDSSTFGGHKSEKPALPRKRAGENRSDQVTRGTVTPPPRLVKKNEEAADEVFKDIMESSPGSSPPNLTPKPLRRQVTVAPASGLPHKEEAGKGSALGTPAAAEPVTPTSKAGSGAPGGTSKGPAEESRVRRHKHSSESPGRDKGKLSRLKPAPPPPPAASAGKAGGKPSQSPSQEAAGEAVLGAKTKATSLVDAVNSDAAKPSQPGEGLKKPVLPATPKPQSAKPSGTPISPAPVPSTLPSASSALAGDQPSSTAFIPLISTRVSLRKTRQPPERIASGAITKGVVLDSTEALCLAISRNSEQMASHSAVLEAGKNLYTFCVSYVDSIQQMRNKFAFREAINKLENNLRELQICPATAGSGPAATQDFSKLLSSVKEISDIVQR
Experiment [7] is described as follows: Inhibition of PKA at 10 uM by HTRF assay relative to control. Put shortly: as §1
Experiment [8] has as its target T2, Ephrin type-B receptor 4 (Homo sapiens) (UniProt P54760).
T2 sequence (whole entry): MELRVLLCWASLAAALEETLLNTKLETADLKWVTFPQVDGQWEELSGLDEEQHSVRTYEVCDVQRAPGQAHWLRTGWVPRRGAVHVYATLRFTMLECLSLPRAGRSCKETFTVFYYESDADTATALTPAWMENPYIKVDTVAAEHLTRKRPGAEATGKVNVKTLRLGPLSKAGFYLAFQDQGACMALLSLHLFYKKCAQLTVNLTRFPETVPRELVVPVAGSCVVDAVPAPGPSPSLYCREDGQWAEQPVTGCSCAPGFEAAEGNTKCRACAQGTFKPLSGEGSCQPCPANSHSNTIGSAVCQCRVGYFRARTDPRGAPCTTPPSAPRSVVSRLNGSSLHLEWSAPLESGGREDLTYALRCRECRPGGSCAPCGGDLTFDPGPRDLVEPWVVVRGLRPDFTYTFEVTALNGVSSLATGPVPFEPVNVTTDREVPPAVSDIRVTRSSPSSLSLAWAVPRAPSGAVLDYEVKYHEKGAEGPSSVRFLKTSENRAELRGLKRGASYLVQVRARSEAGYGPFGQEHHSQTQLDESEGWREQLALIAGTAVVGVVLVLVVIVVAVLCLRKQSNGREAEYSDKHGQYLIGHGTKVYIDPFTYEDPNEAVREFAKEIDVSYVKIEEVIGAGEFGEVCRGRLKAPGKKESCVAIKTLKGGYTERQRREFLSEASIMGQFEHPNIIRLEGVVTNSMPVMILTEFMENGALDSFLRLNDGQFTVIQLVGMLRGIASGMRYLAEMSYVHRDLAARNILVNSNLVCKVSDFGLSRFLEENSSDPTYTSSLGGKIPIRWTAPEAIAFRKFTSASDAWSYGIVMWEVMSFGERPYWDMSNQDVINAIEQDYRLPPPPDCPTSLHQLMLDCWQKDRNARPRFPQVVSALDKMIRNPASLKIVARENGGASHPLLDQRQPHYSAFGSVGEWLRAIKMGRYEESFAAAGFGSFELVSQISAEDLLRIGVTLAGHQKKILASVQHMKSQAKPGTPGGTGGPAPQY
Put plainly: Inhibition of EphB4 at 10 uM by HTRF assay relative to control. Put shortly:
as §1

Experiment [9] deals with Tyrosine-protein kinase Lyn (Homo sapiens) (UniProt P07948). Kind of experiment: Inhibition of Lyn at 10 uM by HTRF assay relative to control. In short, it runs like this:
as §1

Experiment [10] addresses Mitogen-activated protein kinase 1 (Homo sapiens) (UniProt P28482). Kind of experiment: Inhibition of ERK2 at 10 uM by HTRF assay relative to control. In short, it runs like this: as §1

As a reminder, the inhibition is the percentage by which the read-out fell short of the control. Read a low inhibition as a weak effect.

Molecules are shown by their SMILES.

Chain of Tyrosine-protein kinase Lyn (Homo sapiens) (P07948 2-512 limits assumed): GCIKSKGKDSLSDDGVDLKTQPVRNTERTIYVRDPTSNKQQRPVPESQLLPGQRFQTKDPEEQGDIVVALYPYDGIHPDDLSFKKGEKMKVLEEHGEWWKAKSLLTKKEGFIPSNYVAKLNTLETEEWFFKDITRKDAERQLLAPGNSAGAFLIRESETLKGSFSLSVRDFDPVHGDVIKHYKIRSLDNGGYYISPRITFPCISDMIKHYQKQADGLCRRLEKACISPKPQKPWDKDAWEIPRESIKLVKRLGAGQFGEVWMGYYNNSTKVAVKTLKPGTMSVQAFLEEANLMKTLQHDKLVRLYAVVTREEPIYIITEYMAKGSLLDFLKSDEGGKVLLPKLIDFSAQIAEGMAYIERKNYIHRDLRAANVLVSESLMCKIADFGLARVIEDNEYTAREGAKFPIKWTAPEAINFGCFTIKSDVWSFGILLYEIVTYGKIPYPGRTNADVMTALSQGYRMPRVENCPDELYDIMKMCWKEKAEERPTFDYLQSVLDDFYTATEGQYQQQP
Chain of Mitogen-activated protein kinase 1 (Homo sapiens) (P28482 whole entry): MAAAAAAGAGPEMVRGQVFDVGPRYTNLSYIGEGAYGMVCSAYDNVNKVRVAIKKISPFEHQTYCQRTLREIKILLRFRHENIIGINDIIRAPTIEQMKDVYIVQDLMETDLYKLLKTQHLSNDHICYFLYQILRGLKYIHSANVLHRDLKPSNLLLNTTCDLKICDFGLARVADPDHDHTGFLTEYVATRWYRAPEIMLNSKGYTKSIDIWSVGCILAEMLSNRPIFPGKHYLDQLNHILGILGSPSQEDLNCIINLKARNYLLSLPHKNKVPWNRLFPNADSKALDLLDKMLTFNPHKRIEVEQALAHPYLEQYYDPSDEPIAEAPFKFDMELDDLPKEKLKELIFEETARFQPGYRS
Chain of RAC-alpha serine/threonine-protein kinase (Homo sapiens) (P31749 whole entry): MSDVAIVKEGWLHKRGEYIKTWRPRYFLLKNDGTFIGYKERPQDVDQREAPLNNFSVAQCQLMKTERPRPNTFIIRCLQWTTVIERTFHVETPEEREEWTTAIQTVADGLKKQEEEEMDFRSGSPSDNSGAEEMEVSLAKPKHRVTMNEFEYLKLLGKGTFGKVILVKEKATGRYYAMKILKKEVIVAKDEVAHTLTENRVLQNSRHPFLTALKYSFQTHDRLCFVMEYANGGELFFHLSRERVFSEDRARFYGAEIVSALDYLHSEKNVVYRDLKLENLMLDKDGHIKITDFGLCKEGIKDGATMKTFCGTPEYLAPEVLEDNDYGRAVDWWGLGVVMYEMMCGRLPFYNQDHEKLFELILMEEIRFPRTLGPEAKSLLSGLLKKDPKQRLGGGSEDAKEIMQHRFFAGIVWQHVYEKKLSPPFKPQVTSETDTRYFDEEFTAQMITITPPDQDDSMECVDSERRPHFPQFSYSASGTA
Chain of Receptor-type tyrosine-protein kinase FLT3 (Homo sapiens) (P36888 whole entry): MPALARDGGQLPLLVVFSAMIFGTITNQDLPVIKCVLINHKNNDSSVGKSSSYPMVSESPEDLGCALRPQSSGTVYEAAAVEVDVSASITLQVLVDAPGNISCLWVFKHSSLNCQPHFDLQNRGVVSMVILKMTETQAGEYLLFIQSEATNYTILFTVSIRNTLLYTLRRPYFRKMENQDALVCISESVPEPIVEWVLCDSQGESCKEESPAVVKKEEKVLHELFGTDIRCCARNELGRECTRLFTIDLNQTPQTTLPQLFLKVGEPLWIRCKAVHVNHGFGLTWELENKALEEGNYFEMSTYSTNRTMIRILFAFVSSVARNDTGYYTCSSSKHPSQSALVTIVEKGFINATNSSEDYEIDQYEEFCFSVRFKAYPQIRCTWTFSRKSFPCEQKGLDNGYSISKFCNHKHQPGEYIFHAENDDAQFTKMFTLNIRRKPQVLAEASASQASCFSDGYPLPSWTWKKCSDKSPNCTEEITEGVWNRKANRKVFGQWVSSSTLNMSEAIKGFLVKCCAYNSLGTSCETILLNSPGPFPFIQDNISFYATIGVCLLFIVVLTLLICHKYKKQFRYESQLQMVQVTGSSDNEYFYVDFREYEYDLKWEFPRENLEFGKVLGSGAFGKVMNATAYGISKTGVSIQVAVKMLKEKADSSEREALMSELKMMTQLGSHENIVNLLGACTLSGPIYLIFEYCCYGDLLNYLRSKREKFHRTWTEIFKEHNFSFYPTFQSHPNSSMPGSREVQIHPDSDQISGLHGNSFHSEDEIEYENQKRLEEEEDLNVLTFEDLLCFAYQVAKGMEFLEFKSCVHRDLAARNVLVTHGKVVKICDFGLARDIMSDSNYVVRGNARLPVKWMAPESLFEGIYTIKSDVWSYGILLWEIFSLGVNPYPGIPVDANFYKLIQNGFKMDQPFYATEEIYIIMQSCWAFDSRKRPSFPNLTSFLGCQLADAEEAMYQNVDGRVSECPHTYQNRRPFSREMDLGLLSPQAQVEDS

On to `CN(C)CC(C)(C)CNC(=O)C1CCN(c2cc(N3CCOCC3)nc(N)n2)CC1`, for which the inhibition was determined as 0% in [1]; 8% in experiment [2]; 0% in experiment [3]; 3% in experiment [4]; 12% in experiment [5]; 2% in experiment [6]. Further, the inhibition in experiment [7] was 0%; in [8], 0%; in experiment [9] it was 7%; in [10] it was 0%.
`Cc1cccc(Nc2nccc(Nc3cccc(C(=O)N(C)CCc4ccccn4)c3)n2)c1`: the inhibition in experiment [1] turned out to be 0%; in [2] it was 23%; in experiment [3], 86%; in experiment [4], 99%; in [5], 81%; in experiment [6], 38%. Moreover, the inhibition in experiment [7] is 0%; in [8], 5%; in [9], 47%; in [10] it was 0%.
Take `O=C(NCc1ccncc1)c1cccc(Nc2cc(Nc3cccc(Br)c3)ncn2)c1`: the inhibition in [1] came out at 0%; in [2] it was 9%; in [3], 35%; in experiment [4], 12%; in experiment [5], 22%; in experiment [6] it was 31%. The inhibition in experiment [7] is 0%; in experiment [8] it was 0%; in experiment [9], 29%; in [10], 0%.
With `Cc1cccc(Oc2ccnc(N3CCN(C(=O)c4c(C)noc4C)CC3)n2)c1`, the inhibition in [1] was 1%; in [2] it was 4%; in experiment [3], 0%; in experiment [4], 0%; in experiment [5] it was 18%; in experiment [6], 0%. Moreover, the inhibition is 2% in experiment [7], 0% in experiment [8], 0% in experiment [9] and 0% in [10].
For `COc1cccc(Nc2cc(Nc3cccc(C(=O)NCCCn4ccnc4)c3)nc(N)n2)c1`, the inhibition was determined as 1% in experiment [1]; 6% in experiment [2]; 1% in [3]; 10% in experiment [4]; 13% in experiment [5]; 25% in [6]. Further, the inhibition in [7] amounted to 13%; in [8], 0%; in [9] it was 2%; in [10], 1%.
`O=C(NCc1cccnc1)c1cccc(-c2ccc(Nc3ccc4ncsc4c3)nn2)c1`: the inhibition in [1] stood at 5%; in [2], 11%; in [3] it was 98%; in experiment [4], 67%; in experiment [5] it was 62%; in experiment [6] it was 23%. For the same compound, the inhibition in experiment [7] worked out at 16%; in [8] it was 0%; in experiment [9], 48%; in [10], 40%.
For `Cc1cccc(CN2CCN(c3cc(N(C)c4cccc(C)c4)ncn3)CC2)c1`, the inhibition in experiment [1] was found to be 5%; in experiment [2], 4%; in experiment [3], 0%; in [4], 4%; in [5], 3%; in experiment [6], 2%. For the same compound, the inhibition was 0% in [7], 0% in experiment [8], 3% in [9] and 8% in experiment [10].
As for `Nc1nc(N2CCOCC2)cc(N2CCC(C(=O)NCCc3ccc(O)cc3)CC2)n1`, the inhibition in experiment [1] amounted to 2%; in experiment [2], 2%; in experiment [3], 0%; in experiment [4], 3%; in experiment [5], 7%; in [6], 6%. The inhibition in experiment [7] was determined as 0%; in experiment [8], 0%; in experiment [9] it was 5%; in [10] it was 11%.
As for `O=C(c1nc(SCc2ccc(Cl)cc2)n2ccccc12)N1CCN(c2ncnc3c2CN(Cc2ccccc2)CC3)CC1`, the inhibition is 0% in experiment [1]; 3% in experiment [2]; 0% in experiment [3]; 0% in [4]; 10% in experiment [5]; 13% in [6]. In addition, the inhibition in [7] came to 0%; in experiment [8] it was 0%; in experiment [9] it was 1%; in experiment [10], 3%.
Regarding `Cc1cccc(Nc2nccc(Nc3cccc(C(=O)NCc4ccc(N(C)C)cc4)c3)n2)c1`, the inhibition is 1% in experiment [1]; 6% in experiment [2]; 54% in [3]; 17% in experiment [4]; 11% in experiment [5]; 11% in experiment [6]. Moreover, the inhibition is 0% in [7], 0% in [8], 9% in experiment [9] and 0% in [10].
With `CN(CCc1ccccn1)C(=O)[C@@H]1CCCN1c1nccc(Nc2ccccc2)n1`, the inhibition worked out at 1% in [1]; 3% in experiment [2]; 0% in experiment [3]; 2% in experiment [4]; 2% in [5]; 8% in experiment [6]. The inhibition in [7] was found to be 0%; in experiment [8], 0%; in [9], 0%; in experiment [10], 3%.
Take `CN(CCCn1ccnc1)C(=O)[C@@H]1CCCN1c1nccc(Nc2ccccc2)n1`: the inhibition in experiment [1] came out at 0%; in [2] it was 3%; in [3], 0%; in experiment [4], 10%; in experiment [5], 3%; in [6] it was 2%. In addition, the inhibition in [7], in [8], in [9] and in experiment [10] was 0% throughout.
Consider `CN(CCc1ccccn1)C(=O)c1cccc(Nc2nccc(Nc3ccc4ncsc4c3)n2)c1`, for which the inhibition was determined as 0% in [1]; 13% in [2]; 98% in experiment [3]; 78% in experiment [4]; 95% in experiment [5]; 69% in experiment [6]. The inhibition in experiment [7] came out at 1%; in experiment [8], 17%; in [9] it was 48%; in experiment [10] it was 0%.
In the case of `Cc1cccc(N(C)c2cc(Nc3cccc(C(=O)NCCCn4ccnc4)c3)ncn2)c1`, the inhibition came out at 0% in [1]; 4% in experiment [2]; 15% in experiment [3]; 15% in experiment [4]; 26% in experiment [5]; 71% in experiment [6]. Also, the inhibition came out at 0% in experiment [7], 0% in experiment [8], 27% in experiment [9] and 4% in experiment [10].
Consider `Cc1cccc(Oc2ccnc(N3CCC[C@H]3C(=O)NCCCn3ccnc3)n2)c1`, for which the inhibition in experiment [1] worked out at 0%; in experiment [2] it was 2%; in [3], 0%; in [4], 4%; in experiment [5], 11%; in experiment [6], 5%. In addition, the inhibition is 0% in experiment [7], 0% in experiment [8], 1% in [9] and 0% in experiment [10].
In the case of `CN(C)c1ccc(C(=O)N2CCN(c3ncnc4c3CN(Cc3ccccc3)CC4)CC2)c2ccccc12`, the inhibition came to 4% in [1]; 2% in experiment [2]; 0% in experiment [3]; 0% in experiment [4]; 3% in [5]; 8% in [6]. Besides, the inhibition in experiment [7] was 0%; in experiment [8], 0%; in experiment [9], 0%; in [10] it was 8%.
